Measurements reported in ChEMBL document CHEMBL3286213, “Exploration of the dihydropyrimidine scaffold for the development of new potential anti-inflammatory agents blocking prostaglandin E₂ synthase-1 enzyme (mPGES-1)” (Eur J Med Chem, 2014).
Activity calls are given as the source filed them. The calls are words filed in the database; no cut-off is given here.

Key:
[1] = biological target: T1, Prostaglandin E synthase (Homo sapiens) (UniProt O14684); test: Inhibition of mPGES-1 in interleukin-1 beta-stimulated human A549 cell microsomes assessed as reduction in PGE2 production using PGH2 as substrate at <10 uM treated for 15 mins prior to substrate addition measured after 1 min by RP-HPLC analysis
T1 sequence (whole entry): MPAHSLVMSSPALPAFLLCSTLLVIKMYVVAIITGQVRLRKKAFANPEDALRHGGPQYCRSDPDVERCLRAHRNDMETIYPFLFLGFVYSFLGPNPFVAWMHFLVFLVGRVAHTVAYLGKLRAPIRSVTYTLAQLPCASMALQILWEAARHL
Outline: (§1)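 Diluted in 0.1 M potassium phosphate pH 7.4 with 2.5 mM GSH. Compound or vehicle 15 min at 4 °C, then PGH2 added, 1 min. Stopped with FeCl2/citric acid plus 11β-PGE2 internal standard. PGE2 by SPE and RP-HPLC. Mean ± SE.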

[2] = Retention time of the compound by RP-HPLC analysis; assay type: physicochemical
Outline: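 RP-HPLC with eluent A 0.1% TFA in water and eluent B 0.1% TFA in CH3CN, detection at 280 nm.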

Prostaglandin E synthase = biological target: T2, Prostaglandin E synthase (Homo sapiens, UniProt O14684); test: Inhibition of mPGES-1 in interleukin-1 beta-stimulated human A549 cell microsomes assessed as reduction in PGE2 production using PGH2 as substrate treated for 15 mins prior to substrate addition measured after 1 min by RP-HPLC analysis; outline: as §1
T2 sequence (O14684 whole entry): T1 sequence (whole entry)

[3] = biological target: T1, Prostaglandin E synthase (Homo sapiens); test: Inhibition of mPGES-1 in interleukin-1 beta-stimulated human A549 cell microsomes assessed as reduction in PGE2 production using PGH2 as substrate at 10 uM treated for 15 mins prior to substrate addition measured after 1 min by RP-HPLC analysis; outline: as §1

Row | SMILES | inhibition [1] | Retention_time [2] [min] | IC50 (Prostaglandin E synthase) [µM] | inhibition [3] [%]
1 | CCOC(=O)C1=C(C(=O)c2ccc(OC)cc2)C(c2cccc(C=O)c2)NC(=O)N1 (configuration not stated) | inactive | 24.7 | – | –
2 | CCOC(=O)C1=C(C(=O)c2ccc(OC)cc2)[C@H](c2cccc(-c3ccc(C#N)cc3)n2)NC(=O)N1 | inactive | 20.8 | – | –
3 | CCOC(=O)C1=C(C(=O)c2ccc(OC)cc2)[C@H](c2ccc(-c3cccc(C(F)(F)F)c3)o2)NC(=O)N1 | – | 34.2 | 4.16 | –
4 | CCOC(=O)C1=C(C(=O)c2ccc(OC)cc2)[C@H](c2ccc(-c3cccc(C(F)(F)F)c3)o2)NC(=O)N1C | – | 30.3 | 7.56 | –
5 | CCOC(=O)C1=C(C(=O)c2ccc(OC)cc2)C(c2cccc(OCC)c2)NC(=O)N1 (configuration not stated) | inactive | 22.9 | – | –
6 | CCOC(=O)C1=C(C(=O)c2ccc(OC)cc2)C(c2ccc(-c3cccc(C(F)(F)F)c3)o2)NC(=S)N1 (configuration not stated) | – | 32.3 | > 30 | 37
7 | CCOC(=O)C1=C(C(=O)c2ccc(OC)cc2)[C@H](c2coc3c(Br)cc(Br)cc3c2=O)NC(=O)N1 | inactive | 26.4 | – | –
8 | CCOC(=O)C1=C(C)N(C)C(=O)NC1c1ccc(-c2cccc(C(F)(F)F)c2)o1 (configuration not stated) | inactive | 26.7 | – | –
